Screens from PubChem.
The sample as a whole holds a higher share of hits than the screen did.
Yeast lifespan up: compounds extending yeast replicative lifespan, primary screen, S. cerevisiae, OD615; AID 775, 2007; inhibition of the nicotinamide effect, % at 10 µM; S. cerevisiae growth with nicotinamide; deaD strain in restrictive glucose medium; 130,000 tested, 0.68% active;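 active means inhibition above a set limit, placed 3 SD over the median of all compounds, cut at about 26% in these data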
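assay system = DeaD-strain S. cerevisiae | buffer or medium = restrictive glucose medium | reagent = 1.5 mM nicotinamide | compound = 10 µM single point, 0.25% DMSO | incubation = 48 h compound exposure at 30 °C, humidified | signal = OD615 measurement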
PostGolgi yeast: phenotypic screen on post-Golgi transport, primary screen. post-Golgi transport phenotypic cell assay. inhibition, % at 10 µM. 98,000 tested, 0.9% active;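 further: yeast cells grown in 1536-well plates; yeast grown about 18 h at 30C before absorbance read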
PostGolgi ctrl: growth inhibition of yeast control strain, primary screen, counter-screen for post-Golgi transport modulator project; efflux-deficient yeast background strain, growth absorbance A615, 16 h; inhibition, % at 10 µM; 98,000 tested, 5% active
BB579 growth dn: growth inhibitors of yeast BB579 in restrictive medium, primary screen, yeast lifespan-shortening project, S. cerevisiae | OD615, 48 h | inhibition, % at 10 µM | 140,000 tested, 0.51% active | AID 804, 2007;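 active means inhibition above a set limit, 3 SD over the mean compound inhibition, cut at about 44% in these data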
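System: Saccharomyces cerevisiae DeaD strain BB579, replicative lifespan model yeast. Buffer or medium: restrictive glucose-based CSMM-D medium. Doses: one dose, 10 µM compound with 0.25% DMSO. Timing: 4 h preincubation and 48 h exposure at 30 °C. Detection: turbidity as optical density at 615 nm. Benchmarks: amphotericin B 10 µg/mL, positive.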
A number is an active result; - = inactive; . = no result given. Unless noted, no stated cut-off is given here; in the data, active means inhibition above about 30%; inactive means the rest.

SMILES	Yeast lifespan up	PostGolgi yeast	PostGolgi ctrl	BB579 growth dn
Clc1ccc(OCCCNCc2ccccc2)c(Br)c1	-	-	31	-
Cc1ccc(C)c(N(CC(=O)NCCSCc2ccco2)S(C)(=O)=O)c1	-	-	-	-
CCC(=O)NC(c1ccc(C)cc1)c1cc([N+](=O)[O-])c2cccnc2c1O (centres undefined)	-	.	.	85
O=S(=O)(Nc1cc(C(F)(F)F)ccc1N1CCOCC1)c1ccc2ccccc2c1	-	.	.	-
CCc1nnc2n1N=C(c1ccc(-c3cc(Cl)ccc3Cl)o1)CS2	-	-	-	-
CCOC(=O)C1=NN(C(=O)Nc2cccc(C(F)(F)F)c2)C2C(=O)N(c3cccc(C(F)(F)F)c3)C(=O)C12 (centres undefined)	-	-	-	-
CN1CCN(Cc2cc(COCc3ccccc3)c3cccnc3c2O)CC1	-	-	-	51
C=CCc1c(C)nc(SC)nc1Nc1ccc(C(=O)O)cc1	-	-	-	-
CCOC(=O)C(CC)(CC)/C(C)=N/NC(=O)CC#N	-	-	-	-
CC(C)Cc1nnc(NC(=O)c2ccncc2)s1	-	-	-	-
Cc1ccc(C(=O)COC(=O)c2ccccc2NC(=O)c2ccccc2)cc1[N+](=O)[O-]	-	.	.	-
c1ccc(-n2ncc3c(N4CCN(CCOc5cccc6ccccc56)CC4)ncnc32)cc1	-	-	32.2	-
CC/C(=N\O)c1c(O)c2c(n(-c3ccccc3)c1=O)CCCC2	-	.	.	-
CC(C)(C)OC(=O)N[C@@H](Cc1ccccc1)c1nnc(S(=O)(=O)Cc2cccc(F)c2)o1	-	-	-	-
Cc1ccccc1NS(=O)(=O)c1ccc(F)cc1	-	-	-	-
Cc1ccccc1NC(=O)C1Cc2ccccc2CN1C(=O)OCc1ccccc1 (centres undefined)	-	.	.	-
CCCCCCC(=O)Nc1c(O)c2ccccc2[nH]c1=O	-	-	-	-
O=c1c(-c2nnc(SCc3ccc(Cl)cc3)o2)cccn1Cc1ccccc1	-	-	61	-
Cn1c(SCC(=O)N2CCCc3ccccc32)nnc1-c1c[nH]c2ccccc12	43.1	-	-	-
CCC(C)NS(=O)(=O)c1ccc(S(=O)(=O)N2CC=C(c3ccc(F)cc3)CC2)cc1 (centres undefined)	-	.	.	-
O=S(Cc1cc(Oc2ccccc2)nc(-c2ccccc2)n1)c1ccccc1 (centres undefined)	-	-	35	-
Cc1ccc(Sc2c(C=O)c3ccccc3n2C)cc1	-	-	44.8	-
Cc1nn2c(-n3ccnc3C)c3c(nc2c1-c1ccccc1)CCC3	-	-	-	-
CCOC(=O)c1c(C)n(C)c2ccc(OC)c(NS(=O)(=O)c3ccc(Cl)s3)c12	-	-	34	-
CCC(C)(C)NC(=O)/C=C/c1cccs1	-	.	.	-
SMILES	Yeast lifespan up	PostGolgi yeast	PostGolgi ctrl	BB579 growth dn
CCn1c(SCC(=O)Nc2nc3ccccc3s2)nc2c(c1=O)SC(C)C2 (centres undefined)	-	-	51.1	-
Cn1c2ccccc2c(=O)c2c(=O)n(C3CCCCCC3)c(C3CCCCC3)nc21	26	.	.	-
COc1ccc(-c2cc(-c3ccc(C)cc3)nc(SCc3nnc(-c4ccccc4)o3)c2C#N)cc1OC	-	.	.	-
CCCCc1c(C)c(C#N)c2[nH]c3ccccc3n2c1=O	-	-	36	-
O=c1[nH]c(/C=C/c2ccccc2OC(F)F)nc2c1cnn2-c1ccccc1	-	.	.	-
CCCn1c(NC(=O)c2cccc(S(=O)(=O)N3CCCC3)c2)nc2ccccc21	-	-	36	-
Cc1ccc2c(c1)cc(CN(Cc1ccco1)C(=O)COc1ccccc1)c1nnnn12	-	-	42.0	-
O=C(c1ccc(Br)cc1)c1cc(-c2ccccn2)c(N2CCOCC2)s1	-	-	43	-
CCOc1cc2c(cc1OCC)C(c1ccccc1)N(c1ccccc1)C(=O)C2 (centres undefined)	-	.	.	-
CC(C)On1c(SC(C)C)nc2ccccc2c1=O	-	-	-	-
O=C(Nc1ccccc1-c1nnc(SCc2ccc(Cl)cc2)o1)c1ccccc1	-	-	-	-
Oc1ccc(CN2CCN(Cc3ccccc3)CC2)c2cccnc12	-	-	-	-
O=C(CNc1cc(S(=O)(=O)N2CCCC2)ccc1OCC(F)(F)F)Nc1cccc(C(F)(F)F)c1	-	.	.	-
COc1ccc(-c2nnn(CC(=O)N(Cc3ccccc3Cl)C(C(=O)NCC3CCCO3)c3ccco3)n2)cc1OC (centres undefined)	-	-	-	-
CCOc1ccc(Br)cc1S(=O)(=O)Nc1ccccc1N1CCOCC1	-	-	-	-
Cc1cc(C)c(NC(=O)CSc2nc3c(c(=O)n2C)SC(C)C3)c(C)c1 (centres undefined)	-	-	31.2	-
Cc1sc(NC(=O)C2CCCCC2C(=O)O)c(C(N)=O)c1-c1ccc(C(C)(C)C)cc1 (centres undefined)	-	-	30	-
CCCCN(CC)c1nc(N)c2c(N)nc(OCC)cc2c1C#N	-	-	76	-
Clc1cccc(Cl)c1CO/N=C/c1c(-c2ccccc2)nc2n1CCS2	-	-	30	-
CC(C)c1ccc2c(c1)C1(NN=C(c3ccccc3)S1)C(=O)N2 (centres undefined)	.	.	.	78
CCCNC(=O)CN(c1ccc(F)cc1)S(=O)(=O)c1ccc2c(c1)OCCO2	-	-	-	-
COC(=O)c1cccc(NC(=O)C2COc3ccccc3O2)c1 (centres undefined)	-	-	39	-
OC1CCN(c2c3c(nc4cc(-c5cccc(F)c5)nn24)CCCC3)CC1	-	-	87.5	-
Oc1ccc(/C=N/n2c(-c3ccco3)csc2=Nc2cccnc2)c(O)c1	-	.	.	-
CCOC(=O)N/N=C(\C)c1ccc(C)c([N+](=O)[O-])c1	-	.	.	-
SMILES	Yeast lifespan up	PostGolgi yeast	PostGolgi ctrl	BB579 growth dn
O=C(Nc1ccc(N2CCOCC2)cc1)c1cc2ccccc2o1	-	-	-	-
CCOC(=O)C1CCCc2c1[nH]c1c(C(N)=O)cccc21 (centres undefined)	-	-	33.6	-
O=C(NCc1ccccc1Cl)c1ccc2nc[nH]c2c1	-	.	.	-
COc1ccc(NC(=O)c2nn(C34CC5CC(CC(C5)C3)C4)cc2[N+](=O)[O-])cc1	-	.	.	-
Nc1ccc(C(=O)N/N=C2\CCCc3c2[nH]c2ccccc32)cc1	-	-	44	-
COC(=O)/C(=C1/Oc2cc(C)oc(=O)c2S1)C(F)(F)F	47	-	78	-
COc1ccc(N/C(C)=C2/C(=O)C(=O)N(CCO)C2c2ccc([N+](=O)[O-])cc2)cc1 (centres undefined)	-	-	-	-
CCOC(=O)c1sc2ccc(S(=O)(=O)N3CCCCC3)cc2c1N	-	-	42.0	-
CCCCc1ccc(N=N/C(C(=O)Nc2cc(OC)c(NC(C)=O)cc2OC)=C(/C)O)cc1	-	.	.	-
CS(=O)(=O)c1nc(-c2ccc(Br)cc2)cc(-c2ccccc2)c1C#N	-	-	74.1	-
NC(=O)c1c(NC(=O)CN2CCCC2)sc2c1CCCC2	-	-	-	-
Cc1ccc(C2=[N+]([O-])C(C)(C)CC2)cc1	-	-	33	-
CCOC(=O)C1=C(CNCc2ccccc2Cl)NC(=O)NC1c1ccc2c(c1)OCO2 (centres undefined)	-	-	38.8	-
CCn1c(SCC(=O)Nc2nc3ccc(C)cc3s2)nc2c(c1=O)SC(C)C2 (centres undefined)	-	-	84.2	-
Cc1onc(-c2ccccc2)c1C(N)=O	-	-	42	-
OC(Cn1cncn1)c1ccc(Cl)cc1Cl (centres undefined)	-	77.7	40.1	-
CCCOc1ccc2c3c(c(=O)oc2c1OCCC)CCCC3	-	-	56	-
